SIAE inh: inhibitors of human sialic acid acetylesterase SIAE; SIAE FP-Rh probe binding, fluorescence polarization; inhibition, % at 9.66 µM; hit rate 0.69% among 370,000; AID 1053197;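 active = inhibition above a cutoff: mean of compounds within the control limits plus 3 SD of those, cut at about 17% in these data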
Target sequence (Q9HAT2 whole entry, looked up): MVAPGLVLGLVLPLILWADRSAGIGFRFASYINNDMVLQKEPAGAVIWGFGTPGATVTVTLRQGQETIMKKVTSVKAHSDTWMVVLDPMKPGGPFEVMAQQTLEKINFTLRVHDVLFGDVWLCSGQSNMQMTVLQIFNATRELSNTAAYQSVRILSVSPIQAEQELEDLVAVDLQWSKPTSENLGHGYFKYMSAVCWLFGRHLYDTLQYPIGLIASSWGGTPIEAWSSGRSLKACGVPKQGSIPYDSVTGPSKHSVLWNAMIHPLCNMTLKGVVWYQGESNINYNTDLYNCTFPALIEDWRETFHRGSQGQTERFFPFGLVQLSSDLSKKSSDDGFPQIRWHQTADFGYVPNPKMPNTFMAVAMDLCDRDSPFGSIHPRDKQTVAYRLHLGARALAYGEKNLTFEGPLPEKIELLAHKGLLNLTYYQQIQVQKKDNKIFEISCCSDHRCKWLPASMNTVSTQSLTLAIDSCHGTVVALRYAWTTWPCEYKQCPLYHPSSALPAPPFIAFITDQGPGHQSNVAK
HTRA1 inh: inhibitors of human serine peptidase HTRA1 | Q92743 | recombinant HTRA1, FP-rhodamine activity-based probe, fluorescence polarization | inhibition, % at 5.96 µM | hit rate 0.5% among 340,000 | AID 504803; in the data active = inhibition above about 36%
PRMT1 FP inh: blocks human protein arginine methyltransferase 1; Q99873; recombinant PRMT1, activity-based probe fluorescence polarization; inhibition, % at 2.79 µM; hit rate 1.3% among 370,000; AID 652257;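 active = inhibition above about 21% made by adding two undisclosed values, limit read from the data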
ABHD4 inh: ABHD4 (mouse) inhibition, primary FP screen | purified mABHD4, FP-Rh probe fluorescence polarization | inhibition, % at 8.92 µM | hit rate 0.54% among 370,000;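 active = inhibition exceeding the mean over every tested compound plus 3 SD, cut at about 30% in these data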
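Assay system: Wild-type mouse ABHD4 protein | Medium: HEPES pH 7.0 buffer, 150 mM NaCl, 0.01% Pluronic F-127 | Incubation: Enzyme–compound pre-incubation 45 min, then probe 60 min, both 25 °C | Technique: Fluorescence polarization with parallel and perpendicular emission, 525/598 nm | Evaluation: % inhibition of FP-Rh probe binding versus controls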
TCR CD3 inh: blocks the human TCR-CD3 interaction; TAMRA-labeled TCR probe fluorescence, biochemical; inhibition, % at 9.4 µM; hit rate 0.37% among 360,000; in the data active = inhibition above about 19%;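 note: recombinant mutant TCR 2C K166C tagged with TAMRA read by polarization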
mABHD4 conf: ABHD4 (mouse) inhibition, FP confirmation; AID 720658; purified mABHD4, FP-Rh probe fluorescence polarization; shares compounds with ABHD4 inh; hit rate 55% among 1,800; inhibition, % at 8.92 µM;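 active = mean inhibition across replicates above the hit cutoff set in the primary screen, cut at about 30% in these data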
Of the large screens only hits and unclear results are named; the others gave an inactive call (follow-up assays come after a bar, where shown); ! = a repeat was not active. Only some compounds are listed: those with a hit (about 2.6% of all), similar ones and a draw of the others.

CC1=NN(C(N)=S)C(=O)C1N=Nc1c(Br)cc(Br)cc1Br (stereo unspecified)	ABHD4 inh 30 | mABHD4 conf 57
O=c1c(-c2ccc(O)cc2)coc2cc(O)ccc12	none
CC(=O)Oc1cccc2c1C(=O)c1c(OC(C)=O)cc(C(=O)O)cc1C2=O	ABHD4 inh 48 | mABHD4 conf inactive
CCOC(=O)c1c(C)n2c3c(cc(C)cc13)CCC2	ABHD4 inh 31 | mABHD4 conf inactive
COc1ccc(N2COC3c4cccc5cccc(c45)C32)cc1 (stereo unspecified)	ABHD4 inh 43 | mABHD4 conf inactive
OCCNc1nc(Nc2ccc(Br)cc2)nc2ccccc12	SIAE inh 18, ABHD4 inh 34 (no result: HTRA1 inh) | mABHD4 conf 47
CC(=O)N/C(N)=N/c1nc(=O)c2ccccc2s1	none
CC(C)(C)c1ccc(S(=O)(=O)NC(=O)C2(C)CCN2C(=O)Cc2ccc(-c3ccccc3)cc2)cc1 (stereo unspecified)	ABHD4 inh 45 (no result: HTRA1 inh) | mABHD4 conf inactive
N[C@@H](Cc1ccccc1)C(=O)N1CCC(C(=O)N[C@@H](CCC(=O)O)C(=O)O)CC1	none
Cc1ccc(S(=O)(=O)N/N=C/c2ccc(O)c(O)c2)cc1[N+](=O)[O-]	ABHD4 inh 40 | mABHD4 conf inactive
O=C(O)c1cccc(Nc2nc(-c3cc4ccccc4oc3=O)cs2)c1	ABHD4 inh 30 | mABHD4 conf 49
Cn1ccnc1SCC(=O)Nc1ccc(Br)cc1C(F)(F)F	none (no result: SIAE inh, PRMT1 FP inh, ABHD4 inh, TCR CD3 inh)
CCCCNC(=O)C[C@@H]1C[C@@]2(C(=O)OC)CCCCC=C2N(Cc2ccc3c(c2)OCO3)C1=O	none (no result: HTRA1 inh)
CC(=O)Nc1ccc(S(=O)(=O)N(C)CC(=O)OC(C)C(=O)N(C)Cc2ccccc2)cc1 (stereo unspecified)	none
Cc1cccc2c1c1ccc3c(c1n2C)C(=O)C=CC3=O	ABHD4 inh 48 | mABHD4 conf 71
CCN1C(=O)Cc2cc(S(=O)(=O)NCCc3ccccc3)ccc21	none
COc1ccc(-n2c(SCC#N)nc3c(sc(=S)n3-c3ccccc3)c2=O)c(OC)c1	none
COc1cc2cc(C)nc(Cc3cccc4ccccc34)c2cc1OC	ABHD4 inh 33 | mABHD4 conf 41
Cc1ccc(Nc2nc(NCc3ccco3)c3ccccc3n2)cc1	ABHD4 inh 36 | mABHD4 conf 41
CCCCC#Cc1ccccc1COC[B-](F)(F)F	ABHD4 inh 75 (no result: HTRA1 inh) | mABHD4 conf 75
O=C(/C=C/c1ccc(Cl)cc1Cl)c1ccc[nH]1	none
c1cc2c(cc1CNc1ccc(N3CCOCC3)cc1)OCO2	ABHD4 inh 30 | mABHD4 conf inactive
Cc1cc(NS(=O)(=O)c2ccc(NC(=O)/C=C/c3ccccc3)cc2)nc(C)n1	none
CCOC(=O)c1c2n(c3ccc(O)cc13)CCCCC2	none
F[B-](F)(F)COCc1ccccc1C#Cc1ccccc1	ABHD4 inh 77 (no result: HTRA1 inh) | mABHD4 conf 79
CCCCn1c(N)c(N(C)C(=O)c2ccccc2Oc2ccccc2)c(=O)[nH]c1=O	none
O=C(Nn1c(O)c(C=C2N=c3ccccc3=N2)sc1=S)c1ccc(Cl)cc1	none
O=C(Nc1ncccc1O)c1c(O)c2ccccc2[nH]c1=O	ABHD4 inh 39 | mABHD4 conf inactive
COCCN1Cc2cc(C(=O)OC)c3c(c2C1=O)c1cc(OC)ccc1n3S(=O)(=O)c1ccc(F)cc1	none (no result: HTRA1 inh)
CSc1ccc(CNc2ccc(Cl)cc2)cc1	ABHD4 inh active | mABHD4 conf inactive
O=C(O)C1=C(C2CCCCC2)C(=O)c2ccccc21	none
C/C(CCc1ccccc1)=N\NC(=S)NCCc1ccccc1	none
O=C1NN(c2cccc(Br)c2)C(=O)/C1=C\c1ccccc1	ABHD4 inh 37 | mABHD4 conf inactive
c1ccc(Cn2cc(CCOCc3ccccn3)c3ccccc32)cc1	none (no result: HTRA1 inh)
O=C(NCCC(=O)N1CCCCCCC1)c1ccc(Cl)cc1	none
CCOC(=O)CNC(=O)CSc1nnc(C)c(=O)[nH]1	none
Oc1ccc(CN2CCN(Cc3ccccc3)CC2)c2cccnc12	none
Cc1c(C#N)c(O)[nH]c(=O)c1N=Nc1ccc(S(N)(=O)=O)cc1	ABHD4 inh 39 | mABHD4 conf 47
CN=C(c1ccc(C)cc1)n1c(=S)nc(-c2ccc(C)cc2)n(C)c1=S	none
CCOC(=O)C(C(=O)OCC)c1c([N+](=O)[O-])c(=O)n2c3c(cccc13)CCC2	none
CCCCN1C(=O)C(=O)N(CC(=O)c2cc(C)n(C3CC3)c2C)C1=O	none
Cc1cccc(N(C)S(=O)(=O)c2c(C)[nH]c(C)c2C(=O)N2CCCC2)c1	none
CCOC(=O)c1ccccc1NC(=O)COC(=O)CN1C(=O)NC2(CCCC2)C1=O	none
CC1OC23CCCCC2C(C#N)(C(=N)O3)C1(C#N)C#N (stereo unspecified)	none
Cc1cc(C(c2ccc(C)o2)c2ccc(C)o2)c(O)c([N+](=O)[O-])c1	ABHD4 inh 44 | mABHD4 conf inactive
F[B-](F)(F)COCc1ccccc1Br	ABHD4 inh 80 | mABHD4 conf 70
N#CCSCC(=O)Nc1ccc(Cl)cc1	none
O=C(CNC(=O)c1ccccc1F)NCCc1ccccc1F	none
CCOC(=O)c1c(C)n(-c2ccc(C)cc2)c2c(C(C(C)=O)C(=O)O)c(Br)c(O)c(O)c12 (stereo unspecified)	ABHD4 inh 41 | mABHD4 conf 31
COc1ccc(C(N)c2csc(Nc3ccc(C(F)(F)F)cn3)n2)cc1 (stereo unspecified)	ABHD4 inh 34 (no result: HTRA1 inh) | mABHD4 conf inactive
CCOc1cc(C(=O)NCC(C)(C)CNC(=O)c2cc(OCC)c(OCC)c(OCC)c2)cc(OCC)c1OCC	ABHD4 inh 36 (no result: HTRA1 inh) | mABHD4 conf 34
Cc1ccc(C(=O)Nc2nc3ccccc3[nH]2)cc1	ABHD4 inh 30 | mABHD4 conf inactive
COc1c(F)c(F)c(C(=O)Nc2ccc(N3CCN(C(C)=O)CC3)c(Cl)c2)c(F)c1F	ABHD4 inh 31 | mABHD4 conf inactive
Cc1ccn2c(NC3CCCCC3)c(-c3cccc(SC4CCCCC4)c3)nc2c1	ABHD4 inh 31! | mABHD4 conf inactive
Cc1c(Cl)cccc1N/C(SCC(=O)N1CCCCCC1)=C(/C#N)c1nc2ccccc2s1	ABHD4 inh 35 | mABHD4 conf 34
CCOc1ccccc1C1C(C#N)=C(N)Oc2cc(N)ccc21 (stereo unspecified)	ABHD4 inh 31 | mABHD4 conf inactive
Cc1noc(C)c1S(=O)(=O)N(C)C[C@@H]1OCc2cn(nn2)CCCC(=O)N([C@H](C)CO)C[C@H]1C	none (no result: HTRA1 inh)
Cc1ccc(NS(=O)(=O)c2ccc(Cl)c(N=Nc3c(O)[nH]c(=O)[nH]c3=O)c2)cc1Cl	ABHD4 inh 31 | mABHD4 conf 48
C[C@H]1[C@@H]2C[C@@]3(O[C@H](c4ccccn4)N=C3C[C@@H]1c1ccccc1)N(Cc1ccncc1)C2=O	none (no result: HTRA1 inh)
COc1ccccc1CNc1nc(NCc2cccs2)nc2ccsc12	none (no result: HTRA1 inh)

Source: PubChem BioAssay (The Scripps Research Institute Molecular Screening Center)
